Test [1] addresses Sodium-dependent dopamine transporter (Rattus norvegicus, UniProt P23977). Nature of the test: Displacement of [3H]WIN-35428(0.5 nM) from Dopamine transporter. A digest of the protocol:
(§1)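 IC50 is taken as inhibition of specific binding. Values are mean ± standard error of three or four experiments, with triplicate determinations at each concentration.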
In general terms: In a radioligand displacement assay an active substance lowers the binding of a labelled ligand.

Test [2] addresses Norepinephrine transporter (Rattus norvegicus, UniProt Q9WTR4). Nature of the test: Inhibition of [3H]nisoxetine (0.5 nM) binding to Noradrenaline transporter. A digest of the protocol:
as §1

Test [3] deals with Sodium-dependent serotonin transporter (Rattus norvegicus, UniProt P31652). Nature of the test: Inhibition of [3H]paroxetine (0.2 nM) binding to 5-HT transporter. A digest of the protocol: as §1
Sequence of Sodium-dependent serotonin transporter (P31652 whole entry): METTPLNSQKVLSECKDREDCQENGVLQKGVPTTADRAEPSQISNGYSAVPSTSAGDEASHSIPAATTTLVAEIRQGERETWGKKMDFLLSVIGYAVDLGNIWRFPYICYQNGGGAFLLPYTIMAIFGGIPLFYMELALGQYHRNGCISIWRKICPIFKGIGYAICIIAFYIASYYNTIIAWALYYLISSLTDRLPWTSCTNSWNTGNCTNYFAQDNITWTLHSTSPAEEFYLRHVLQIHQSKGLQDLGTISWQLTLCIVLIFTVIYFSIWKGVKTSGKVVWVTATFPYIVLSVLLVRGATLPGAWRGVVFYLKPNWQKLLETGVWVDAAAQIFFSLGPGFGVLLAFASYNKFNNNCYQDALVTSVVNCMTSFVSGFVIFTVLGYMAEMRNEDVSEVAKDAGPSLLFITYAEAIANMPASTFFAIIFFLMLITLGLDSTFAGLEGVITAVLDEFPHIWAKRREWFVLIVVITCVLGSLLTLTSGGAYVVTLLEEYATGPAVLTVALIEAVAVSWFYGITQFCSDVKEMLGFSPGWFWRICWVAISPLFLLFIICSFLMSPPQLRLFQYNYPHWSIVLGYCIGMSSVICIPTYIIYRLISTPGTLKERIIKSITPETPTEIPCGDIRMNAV

Sequence of Sodium-dependent dopamine transporter (P23977 whole entry): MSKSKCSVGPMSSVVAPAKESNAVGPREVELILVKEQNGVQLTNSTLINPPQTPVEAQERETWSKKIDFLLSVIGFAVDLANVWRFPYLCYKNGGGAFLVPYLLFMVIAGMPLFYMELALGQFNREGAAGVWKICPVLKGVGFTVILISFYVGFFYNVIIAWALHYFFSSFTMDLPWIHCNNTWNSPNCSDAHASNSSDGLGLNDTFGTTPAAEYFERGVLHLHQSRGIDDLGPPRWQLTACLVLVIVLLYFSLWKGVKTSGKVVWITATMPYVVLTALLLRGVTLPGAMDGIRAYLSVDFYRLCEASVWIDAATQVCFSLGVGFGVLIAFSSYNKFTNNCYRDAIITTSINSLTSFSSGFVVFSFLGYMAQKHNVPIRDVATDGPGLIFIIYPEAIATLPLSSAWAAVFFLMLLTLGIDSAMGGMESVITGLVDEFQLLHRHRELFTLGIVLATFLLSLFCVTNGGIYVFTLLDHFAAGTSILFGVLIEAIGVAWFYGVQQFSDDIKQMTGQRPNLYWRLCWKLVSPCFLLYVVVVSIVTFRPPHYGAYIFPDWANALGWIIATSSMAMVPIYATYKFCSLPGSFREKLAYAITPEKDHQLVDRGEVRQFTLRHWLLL
Sequence of Norepinephrine transporter (Q9WTR4 whole entry): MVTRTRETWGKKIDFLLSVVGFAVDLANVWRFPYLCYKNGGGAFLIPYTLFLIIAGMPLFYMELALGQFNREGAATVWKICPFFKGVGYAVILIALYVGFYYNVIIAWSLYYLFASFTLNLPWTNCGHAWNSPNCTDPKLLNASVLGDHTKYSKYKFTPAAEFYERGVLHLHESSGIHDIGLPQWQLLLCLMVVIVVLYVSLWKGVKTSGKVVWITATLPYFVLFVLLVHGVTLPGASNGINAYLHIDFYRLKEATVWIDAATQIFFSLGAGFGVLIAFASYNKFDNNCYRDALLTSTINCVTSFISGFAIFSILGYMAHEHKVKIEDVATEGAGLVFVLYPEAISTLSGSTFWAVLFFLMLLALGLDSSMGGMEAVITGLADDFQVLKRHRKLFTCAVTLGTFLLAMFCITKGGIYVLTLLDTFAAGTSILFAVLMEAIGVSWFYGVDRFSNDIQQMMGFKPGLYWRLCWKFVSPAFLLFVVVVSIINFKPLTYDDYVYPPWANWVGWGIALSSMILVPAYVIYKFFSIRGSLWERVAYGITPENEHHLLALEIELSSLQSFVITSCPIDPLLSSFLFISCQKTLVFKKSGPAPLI

As a reminder, the IC50 is the concentration needed to halve the response being measured. A low value points to inhibition by little substance. In the case of `CN1C2CC[C@@H]1C[C@H](c1ccc(F)cc1)[C@@H]2COc1ccc2c(c1)OCO2`, the half-inhibitory concentration (IC50) in test [1] worked out at 0.308 µM; in test [2], 5.3 µM; in test [3] it was 0.294 µM.

Turning to `CN1C2CC[C@@H]1C[C@H](c1ccc(F)cc1)[C@H]2COc1ccc2c(c1)OCO2`, the concentration for half-maximal inhibition (IC50) in test [1] was determined as 0.172 µM; in test [2], 26.6 µM; in test [3] it was 0.0529 µM.

As for `Fc1ccc([C@H]2CC3CCC(N3)[C@H]2COc2ccc3c(c2)OCO3)cc1` (stereo in doubt; 4f), the IC50 in test [1] is 0.403 µM; in test [2], 1.99 µM; in test [3], 0.019 µM.

For the compound `Fc1ccc([C@@H]2CC3CCC(N3)[C@H]2COc2ccc3c(c2)OCO3)cc1` (stereo in doubt; 4d), the IC50 in test [1] stood at 1.21 µM; in test [2] it was 17.3 µM; in test [3] it was 0.424 µM.

For the compound `CN1C2CC[C@@H]1[C@@H](COc1ccc3c(c1)OCO3)[C@H](c1ccc(F)cc1)C2`, the figures for the 50% inhibitory concentration (IC50) in test [1], in test [2] and in test [3] were 1.05 µM, 27.6 µM and 0.0881 µM, respectively.

For `Fc1ccc([C@H]2CC3CCC(N3)[C@H]2COc2ccc3c(c2)OCO3)cc1` (stereo in doubt; 4a), the half-maximal inhibitory concentration (IC50) was determined as 0.835 µM in test [1], 37.4 µM in test [2] and 0.48 µM in test [3].

Take `CN1C2CC[C@@H]1[C@@H](COc1ccc3c(c1)OCO3)[C@@H](c1ccc(F)cc1)C2`: the IC50 in test [1] worked out at 0.298 µM; in test [2], 12.4 µM; in test [3], 0.178 µM.

Turning to `Fc1ccc([C@@H]2CC3CCC(N3)[C@H]2COc2ccc3c(c2)OCO3)cc1` (stereo in doubt; 4c), the IC50 in test [1] came to 0.00386 µM; in test [2], 0.0144 µM; in test [3] it was 0.00562 µM.

Turning to `CN1C2CC[C@@H]1[C@H](COc1ccc3c(c1)OCO3)[C@H](c1ccc(F)cc1)C2`, the IC50 came to 1.5 µM in test [1], 2.92 µM in test [2] and 0.447 µM in test [3].

For the compound `Fc1ccc([C@H]2CC3CCC(N3)[C@@H]2COc2ccc3c(c2)OCO3)cc1` (stereo partly specified), the IC50 was determined as 0.142 µM in test [1], 2.5 µM in test [2] and 0.09 µM in test [3].

Regarding `Fc1ccc([C@@H]2CC3CCC(N3)[C@@H]2COc2ccc3c(c2)OCO3)cc1` (stereo partly specified), the IC50 in test [1] amounted to 0.0276 µM; in test [2], 1.69 µM; in test [3], 0.0558 µM.

As for `CN1C2CC[C@@H]1C[C@@H](c1ccc(F)cc1)[C@@H]2COc1ccc2c(c1)OCO2`, the values for the concentration for half-maximal inhibition (IC50) in test [1], in test [2] and in test [3] were 0.00301 µM, 0.123 µM and 0.422 µM, respectively.

Values taken from ChEMBL document CHEMBL1131114 (J Med Chem, 1998).
